Assay results as given in ChEMBL document CHEMBL1137739, “Synthesis of chlorovinyl sulfones as structural analogs of chalcones and their antiplasmodial activities” (Eur J Med Chem, 2009).

Columns and labels:
[1] = molecular target: T1, Histidine-rich protein PFHRP-II (Plasmodium falciparum) (UniProt P05227); assay: Inhibition of acetate buffer-induced hemozoin formation at 1.25 to 25 mM/well after 48 hrs; format: functional; parameters: scale not given: the % may be the effect or the level left
T1 sequence (whole entry): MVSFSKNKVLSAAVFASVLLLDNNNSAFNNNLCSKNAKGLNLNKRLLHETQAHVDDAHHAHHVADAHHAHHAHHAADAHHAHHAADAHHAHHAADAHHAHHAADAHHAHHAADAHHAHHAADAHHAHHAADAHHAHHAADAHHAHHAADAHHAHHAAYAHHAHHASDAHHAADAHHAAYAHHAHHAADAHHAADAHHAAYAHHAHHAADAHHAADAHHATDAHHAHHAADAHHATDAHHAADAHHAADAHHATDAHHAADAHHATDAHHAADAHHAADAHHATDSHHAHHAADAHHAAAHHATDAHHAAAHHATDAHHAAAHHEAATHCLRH
Summary of the method: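 Hemin chloride solution (4 mM, in DMSO) was mixed in triplicate with compounds in DMSO at final 1.25–25 per well. Controls were water or DMSO. Reaction was started with 0.2 M acetate buffer pH 4.4 and run at 37 °C for 48 h. Pellets were centrifuged, washed twice with DMSO, dissolved in 0.2 N NaOH, diluted 1:2 in 0.1 N NaOH, and absorbance read at 405 nm.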

Plasmodium falciparum [2] = assay: Antimalarial activity as parasite development after 48 hrs against chloroquine-sensitive Plasmodium falciparum W2 by FACS analysis; format: functional, organism-based; details: W2, 48 h, in the assay text read “chloroquine-resistant” for “chloroquine-sensitive”
Summary of the method: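 Sorbitol-synchronized ring-stage P. falciparum W2, started at 0.1% parasitemia, grown in RPMI-1640 with 10% human serum under 3% O2/6% CO2/91% N2. Inhibitors were added from 1000× DMSO stocks for 48 h with no medium change. Cells were fixed in 1% formaldehyde/PBS pH 7.4 for 48 h at room temperature, then stained with 1 nM YOYO in 0.1% Triton X-100/PBS. Nucleated erythrocytes were counted by flow cytometry. IC50 came from nonlinear fits of % control parasitemia against concentration, duplicate experiments.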

Plasmodium falciparum [3] = assay: Antimalarial activity as inhibition of chloroquine-resistant Plasmodium falciparum mediated mice (Mus musculus) hemoglobin hydrolysis at 5 mM after 18 hrs; format: functional; parameters: scale not given: the % may be the effect or the level left
Summary of the method: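 Parasite extract was incubated with native mouse haemoglobin, GSH (10 mM as added) and 0.2 M acetate buffer pH 5.4, with inhibitors added in DMSO, at 37 °C for 18 h. Reactions were stopped with reducing sample buffer and run on SDS-PAGE. Digestion was scored by densitometry of the 14 kDa globin band against a DMSO control, as intensity/mm2 ± SD.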

Plasmodium berghei [4] = assay: Antimalarial activity as survival at day 4 in Peter's assay against Plasmodium berghei ANKA infected NIH mice (Mus musculus) at 25 mg/kg intraperitoneal dose 2 hrs post infection then daily for 4 days; format: functional
Summary of the method: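 NIH mice (18–23 g) were infected i.p. with 10^6 P. berghei-infected erythrocytes. Dosing started 2 h later, i.p. once daily for 4 days, with compounds at 20 mg/kg and chloroquine at 25 mg/kg, from 0.1 M DMSO stocks diluted in 2% saline–Tween 20. Day-4 parasitaemia was read from Giemsa smears as % of untreated control, and survival as % of mice. Analysis used one-way ANOVA and t-tests.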

Plasmodium berghei [5] = assay: Antimalarial activity as reduced parasitaemia at day 4 in Peter's assay against Plasmodium berghei ANKA infected in NIH mice (Mus musculus) at 25 mg/kg intraperitoneal dose 2 hrs post infection then daily for 4 days; format: functional; parameters: scale not given: the % may be the effect or the level left
Summary of the method: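 Chloroquine reference arm: NIH mice (18–23 g) were infected i.p. with 10^6 P. berghei-infected red cells and given 25 mg/kg once daily for 4 days, starting 2 h post-infection. Day-4 parasitemia was counted on Giemsa-stained smears, expressed relative to untreated controls, with survival recorded.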

Plasmodium berghei [6] = assay: Antimalarial activity as survival in Peter's assay at day 4 against Plasmodium berghei ANKA infected in NIH mice (Mus musculus) at 20 mg/kg intraperitoneal dose 2 hrs post infection then daily over 4 days
Plasmodium berghei [7] = assay: Antimalarial activity as reduced parasitaemia at day 4 in Peter's assay against Plasmodium berghei ANKA infected in NIH mice (Mus musculus) at 20 mg/kg intraperitoneal dose 2 hrs post infection then daily over 4 days; format: functional; parameters: scale not given: the % may be the effect or the level left
Summary of the method: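 NIH mice (18–23 g) were infected i.p. with 10^6 P. berghei-infected red cells. Compound was dissolved in DMSO (0.1 M), diluted in 2% saline–Tween 20, and given at 20 mg/kg i.p. once daily for 4 days, starting 2 h after infection. Day-4 parasitemia was read from Giemsa-stained smears as % of untreated controls. Survival was also recorded. Analysis used one-way ANOVA and t-tests.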

O=S(=O)(/C(Cl)=C/c1cccc2ccccc12)c1ccccc1
Activity [1]: < 5% | IC50 (Plasmodium falciparum [2]): 75 nM | Activity (Plasmodium falciparum [3]): 76.69%

O=S(=O)(/C(Cl)=C/c1ccc2c(c1)OCO2)c1ccccc1
Activity [1]: < 5% | IC50 (Plasmodium falciparum [2]): 53 nM | Activity (Plasmodium falciparum [3]): 37.34%

O=S(=O)(/C(Cl)=C/c1ccccc1)c1ccccc1
Activity [1]: < 5% | IC50 (Plasmodium falciparum [2]): > 10000 nM | Activity (Plasmodium falciparum [3]): 59.33%

O=S(=O)(/C(Cl)=C/c1ccc(Cl)cc1)c1ccccc1
Activity [1]: < 5% | IC50 (Plasmodium falciparum [2]): 83 nM | Activity (Plasmodium falciparum [3]): 74.92%

CC(=O)N[C@@H](CC(C)C)C(=O)N[C@@H](CC(C)C)C(=O)N[C@H](C=O)CCCNC(=N)N [LEUPEPTIN]
Activity (Plasmodium falciparum [3]): 89.75%

O=S(=O)(/C(Cl)=C/c1cc2ccccc2nc1Cl)c1ccccc1
Activity [1]: < 5% | IC50 (Plasmodium falciparum [2]): 25 nM | Activity (Plasmodium falciparum [3]): 28.49%

N#Cc1ccc(/C=C(\Cl)S(=O)(=O)c2ccccc2)cc1
Activity [1]: < 5% | IC50 (Plasmodium falciparum [2]): > 10000 nM | Activity (Plasmodium falciparum [3]): 44.73%

O=S(=O)(/C(Cl)=C/c1ccc(Cl)cc1Cl)c1ccccc1
Activity [1]: < 5% | IC50 (Plasmodium falciparum [2]): 960 nM | Activity (Plasmodium falciparum [3]): 75.3%

COc1ccc(/C=C(\Cl)S(=O)(=O)c2ccccc2)cc1
Activity [1]: < 5% | IC50 (Plasmodium falciparum [2]): 470 nM | Activity (Plasmodium falciparum [3]): <5%

CCN(CC)CCCC(C)Nc1ccnc2cc(Cl)ccc12 (stereo not drawn) [CHLOROQUINE]
Activity (Plasmodium berghei [4]): 30 days | Activity (Plasmodium berghei [5]): 3% | Activity [1]: 84.2% | Activity (Plasmodium falciparum [3]): 26.92%

O=[N+]([O-])c1ccc(/C=C(\Cl)S(=O)(=O)c2ccccc2)cc1
Activity [1]: < 5% | IC50 (Plasmodium falciparum [2]): 73 nM | Activity (Plasmodium falciparum [3]): 79.19%

O=S(=O)(/C(Cl)=C/c1ccc2ccccc2c1)c1ccccc1
Activity [1]: < 5% | IC50 (Plasmodium falciparum [2]): 58 nM | Activity (Plasmodium falciparum [3]): 84.59% | Activity (Plasmodium berghei [6]): 72% | Activity (Plasmodium berghei [7]): 6.25%

O=S(=O)(/C(Cl)=C/c1ccccc1Cl)c1ccccc1
Activity [1]: < 5% | IC50 (Plasmodium falciparum [2]): > 10000 nM | Activity (Plasmodium falciparum [3]): 65.81%

CC(C)CC(=O)N[C@H](C(=O)N[C@H](C(=O)N[C@@H](CC(C)C)[C@@H](O)CC(=O)N[C@@H](C)C(=O)N[C@@H](CC(C)C)[C@@H](O)CC(=O)O)C(C)C)C(C)C [PEPSTATIN]
Activity (Plasmodium falciparum [3]): 93.77%

O=S(=O)(/C(Cl)=C/c1ccc(F)cc1)c1ccccc1
Activity [1]: < 5% | IC50 (Plasmodium falciparum [2]): > 10000 nM | Activity (Plasmodium falciparum [3]): 52.72%

COc1cc(OC)c(OC)cc1/C=C(\Cl)S(=O)(=O)c1ccccc1
Activity [1]: < 5% | IC50 (Plasmodium falciparum [2]): > 10000 nM | Activity (Plasmodium falciparum [3]): 11.07%

COc1cc(OC)c(/C=C(\Cl)S(=O)(=O)c2ccccc2)c(OC)c1
Activity [1]: < 5% | IC50 (Plasmodium falciparum [2]): 10000 nM | Activity (Plasmodium falciparum [3]): <5%

COc1cc(/C=C(\Cl)S(=O)(=O)c2ccccc2)cc(OC)c1OC
Activity [1]: < 5% | IC50 (Plasmodium falciparum [2]): 10000 nM | Activity (Plasmodium falciparum [3]): <5%

O=S(=O)(/C(Cl)=C/c1ccc(Cl)c(Cl)c1)c1ccccc1
Activity [1]: < 5% | IC50 (Plasmodium falciparum [2]): 59 nM | Activity (Plasmodium falciparum [3]): 95.04% | Activity (Plasmodium berghei [6]): 50% | Activity (Plasmodium berghei [7]): 13.4%
